# In ChEMBL document CHEMBL2203281, “Microwave assisted synthesis and anti-influenza virus activity of 1-adamantyl substituted N-(1-thia-4-azaspiro[4.5]decan-4-yl)carboxamide derivatives” (Bioorg Med Chem, 2012):
# Assays:
# [1] = Cytotoxicity against dog MDCK cells assessed as cell viability by MTS assay; format: cell-based, Canis lupus familiaris
# [2] = Cytotoxicity against dog MDCK cells assessed as cell morphology alterations by microscopic analysis; format: cell-based, Canis lupus familiaris
# Summary of the method: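 MDCK cells were exposed to serial compound dilutions and kept 72 h at 35 °C alongside the antiviral plates. MCC is the lowest concentration causing a microscopically detectable change in cell morphology.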
# Influenza B virus [3] = experiment: Antiviral activity against Influenza B virus (B/HK/5/72) infected in MDCK cells assessed as virus-induced cytopathic effect after 3 days by MTS assay; format: functional, cell-based; settings: B/Hong Kong/05/1972, MDCK, 72 h
# Summary of the method: (§1)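 Multicycle CPE reduction assay in 96-well MDCK cells. Cells got serial compound dilutions together with influenza virus at multiplicity of infection 0.0004 PFU per cell, then 72 h at 35 °C. CPE was read by microscopic scoring and then by MTS cell viability.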
# Influenza B virus [4] = experiment: Antiviral activity against Influenza B virus (B/HK/5/72) infected in MDCK cells assessed as virus-induced cytopathic effect after 3 days by microscopic analysis; format: functional, cell-based; settings: B/Hong Kong/05/1972, MDCK, 72 h; summary of the method: as §1
# Influenza A virus [5] = experiment: Antiviral activity against Influenza A virus (A/X-31(H3N2)) infected in MDCK cells assessed as virus-induced cytopathic effect after 3 days by MTS assay; format: functional, organism-based; summary of the method: as §1
# Influenza A virus [6] = experiment: Antiviral activity against Influenza A virus (A/X-31(H3N2)) infected in MDCK cells assessed as virus-induced cytopathic effect after 3 days by microscopic analysis; format: functional, organism-based; settings: 72 h; summary of the method: as §1
# Influenza A virus [7] = experiment: Antiviral activity against Influenza A virus (A/PR/8/34(H1N1)) infected in MDCK cells assessed as virus-induced cytopathic effect after 3 days by MTS assay; format: functional, organism-based, A/Puerto Rico/8/1934(H1N1); summary of the method: as §1
# Influenza A virus [8] = experiment: Antiviral activity against Influenza A virus (A/PR/8/34(H1N1)) infected in MDCK cells assessed as virus-induced cytopathic effect after 3 days by microscopic analysis; format: functional, organism-based, A/Puerto Rico/8/1934(H1N1); summary of the method: as §1
# Hemagglutinin = Hemagglutinin (Influenza A virus (strain A/X-31 H3N2), UniProt P03438); experiment: Inhibition of hemagglutininin in Influenza A virus (A/X-31(H3N2)) infected in chicken red blood cells assessed as inhibition of hemolysis preincubated for 1 hr prior to addition of red blood cells measured at pH 5.0 by spectrophotometric analysis; format: cell-based
# Chain of Hemagglutinin (P03438 whole entry): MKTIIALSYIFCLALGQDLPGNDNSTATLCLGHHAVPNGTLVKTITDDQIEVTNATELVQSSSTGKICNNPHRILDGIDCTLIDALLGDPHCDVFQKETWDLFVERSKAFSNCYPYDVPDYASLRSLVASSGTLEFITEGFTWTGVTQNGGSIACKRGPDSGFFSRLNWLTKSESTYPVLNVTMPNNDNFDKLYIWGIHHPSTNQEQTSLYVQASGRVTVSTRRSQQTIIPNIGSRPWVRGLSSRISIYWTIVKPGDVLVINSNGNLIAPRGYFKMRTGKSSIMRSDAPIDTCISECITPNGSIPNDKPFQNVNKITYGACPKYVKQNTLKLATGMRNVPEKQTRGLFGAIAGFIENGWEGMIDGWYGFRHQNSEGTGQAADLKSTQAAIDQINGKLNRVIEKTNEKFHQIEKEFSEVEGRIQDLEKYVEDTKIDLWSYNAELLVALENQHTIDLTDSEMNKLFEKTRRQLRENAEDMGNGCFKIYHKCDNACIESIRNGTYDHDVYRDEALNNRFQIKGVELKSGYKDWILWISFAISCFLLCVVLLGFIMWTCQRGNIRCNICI
# Summary of the method: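 Influenza A/X-31 (H3N2) stock was preincubated with serial compound dilutions for 1 h at 37 °C. Chicken RBC were added for 10 min at 37 °C, then pelleted and resuspended in buffer holding the same compound level. pH was lowered to 5.0 for 25 min at 37 °C, then neutralised. Intact RBC were spun out and supernatant OD540 read. IC50 came from dose-response.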
# [9] = Selectivity index, ratio of cytotoxic concentration for dog MDCK cells to EC50 for Influenza A virus (A/X-31(H3N2)); format: toxicity, cell-based; settings: read-out: Ratio EC50
# [10] = Influenza A virus, A/Puerto Rico/8/1934(H1N1), MDCK, 72 h
Compound,CC50 [1] [µM],MCC [2] [µM],EC50 (Influenza B virus [3]) [µM],EC50 (Influenza B virus [4]) [µM],"EC50 (Influenza A virus [5]; Influenza A virus, MDCK, 72 h) [µM]",EC50 (Influenza A virus [6]) [µM],EC50 (Influenza A virus [7]; [10]) [µM],EC50 (Influenza A virus [8]; [10]) [µM],IC50 (Hemagglutinin) [µM],selectivity ratio [9],EC50 (Influenza A virus [5]; mdck) [µM],EC50 (Influenza A virus [7]; mdck) [µM],EC50 (Influenza A virus [8]; mdck) [µM]
NC12CC3CC(CC(C3)C1)C2 [AMANTADINE],> 500,> 500,> 500,> 500,208,224,75,58,–,–,–,–,–
CCC1CCC2(CC1)SC(C)C(=O)N2NC(=O)C12CC3CC(CC(C3)C1)C2 (stereo not drawn),> 100,> 100,> 100,> 100,1.7,51,> 100,> 100,–,–,–,–,–
CCCC1CCC2(CC1)SC(C)C(=O)N2NC(=O)C12CC3CC(CC(C3)C1)C2 (stereo not drawn),> 100,> 100,> 100,> 100,23,29,> 100,> 100,–,–,–,–,–
CC1SC2(CCCCC2)N(NC(=O)C23CC4CC(CC(C4)C2)C3)C1=O (stereo not drawn),> 100,> 100,> 100,> 100,> 100,> 100,> 100,> 100,–,–,–,–,–
CC(=O)N[C@H]1[C@H]([C@H](O)[C@H](O)CO)OC(C(=O)O)=C[C@@H]1NC(=N)N [ZANAMIVIR],> 100,> 100,0.063,0.072,53,12,0.48,0.44,–,–,–,–,–
CC(C)(C)C1CCC2(CC1)SCC(=O)N2NC(=O)C12CC3CC(CC(C3)C1)C2 (stereo not drawn),> 100,> 20,> 100,> 100,34,> 100,53,> 100,–,–,–,–,–
O=C1CSC2(CCC(c3ccccc3)CC2)N1NC(=O)C12CC3CC(CC(C3)C1)C2 (stereo not drawn),> 100,> 20,> 100,> 100,> 100,> 100,> 100,> 100,–,–,–,–,–
CC1SC2(CCC(c3ccccc3)CC2)N(NC(=O)C23CC4CC(CC(C4)C2)C3)C1=O (stereo not drawn),42,20,> 100,> 100,> 100,> 100,> 100,> 100,–,–,–,–,–
CCC1CCC2(CC1)SCC(=O)N2NC(=O)C12CC3CC(CC(C3)C1)C2 (stereo not drawn),> 100,> 100,> 100,> 100,21,> 100,> 100,> 100,–,–,–,–,–
CC1CCC2(CC1)SC(C)C(=O)N2NC(=O)C12CC3CC(CC(C3)C1)C2 (stereo not drawn),> 100,> 100,> 100,> 100,1.4,1.6,> 100,> 100,3.7,> 67,–,–,–
CC(N)C12CC3CC(CC(C3)C1)C2 (stereo not drawn) [RIMANTADINE],218,–,> 500,> 500,40,45,2.5,2.7,–,–,–,–,–
NC(=O)c1ncn([C@@H]2O[C@H](CO)[C@@H](O)[C@H]2O)n1 [RIBAVIRIN],> 100,> 20,0.14,0.094,–,–,–,–,–,–,8.5,8.4,8.9
CC1CCC2(CC1)SCC(=O)N2NC(=O)C12CC3CC(CC(C3)C1)C2 (stereo not drawn),> 100,> 100,> 100,> 100,> 100,> 100,> 100,> 100,–,–,–,–,–
CCCC1CCC2(CC1)SCC(=O)N2NC(=O)C12CC3CC(CC(C3)C1)C2 (stereo not drawn),> 100,> 100,> 100,> 100,44,> 100,> 100,> 100,–,–,–,–,–
Cc1nc2sccn2c1C(=O)NN1C(=O)C(C)SC12CCC(C)CC2 (stereo not drawn),> 100,> 100,> 100,> 100,9,6.8,> 100,> 100,–,–,–,–,–
CC1SC2(CCC(C(C)(C)C)CC2)N(NC(=O)C23CC4CC(CC(C4)C2)C3)C1=O (stereo not drawn),> 100,> 100,> 100,> 100,> 100,> 100,> 100,> 100,–,–,–,–,–
